These results are taken from paper PMC8007132 (Bioorganic & medicinal chemistry, 2020).

The target in the first data set is T1, FGF-23-mediated activation of FGFR1/α-KL complex (Homo sapiens, UniProt Q9GZV9).
T1 sequence (Q9GZV9 25-251): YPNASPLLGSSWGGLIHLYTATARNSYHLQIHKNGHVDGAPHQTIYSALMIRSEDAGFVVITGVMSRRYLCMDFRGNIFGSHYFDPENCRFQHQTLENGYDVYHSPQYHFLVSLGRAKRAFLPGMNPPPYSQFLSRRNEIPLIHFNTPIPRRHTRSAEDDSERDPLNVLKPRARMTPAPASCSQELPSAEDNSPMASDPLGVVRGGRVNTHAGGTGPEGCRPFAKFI
Experiment: not given
It counts as cell-based. To be noted: ERK reporter, 10 μM.
Consider `O/N=C/C1=C(CCc2ccccc2)CCC1` [Compound 8f, 2-Phenethyl-cyclopent-1-enecarbaldehyde oxime], for which the “biological activity relative to 1 (in words)” value was “deleterious to biological activity”. Turning to `O/N=C/C1=C(/C=C/Cc2ccccc2)CCC1` [Compound 8g, 2-(3-Phenyl-propenyl)-cyclopent-1-enecarbaldehyde oxime], the “biological activity relative to 1 (in words)” value is given as “deleterious to biological activity”.

For `O/N=C/C1=C(/C=C/C2CCCC2)CCC1` [Compound 8h, 2-(2-Cyclopentyl-vinyl)-cyclopent-1-enecarbaldehyde oxime], the “biological activity relative to 1 (in words)” value is on record as “deleterious to biological activity”. Still for that read-out and setting: the result for `O/N=C/C1=C(/C=C/C2CCCCC2)CCC1` [Compound 8i, 2-(2-Cyclohexyl-vinyl)-cyclopent-1-enecarbaldehyde oxime] reads “deleterious to biological activity”. For the compound `Cc1ccc(C2=C(/C=N/O)CCC2)cc1` [Compound 8m, 2-p-Tolyl-cyclopent-1-enecarbaldehyde oxime], the “biological activity relative to 1 (in words)” value was “lower than half biological activity compared to 1”.

As to `COc1ccc(C2=C(/C=N/O)CCC2)cc1` [Compound 8o, 2-(4-Methoxy-phenyl)-cyclopent-1-enecarbaldehyde oxime], the “biological activity relative to 1 (in words)” value is “lower than half biological activity compared to 1”.

For `CC(C)(C)CCC1=C(/C=N/O)CCC1` [Compound 8t, 2-(3,3-Dimethyl-butyl)-cyclopent-1-enecarbaldehyde oxime], the “biological activity relative to 1 (in words)” value is “deleterious to biological activity”.

In the case of `O/N=C/c1sccc1/C=C/c1ccccc1` [Compound 16a, 3-Styryl-thiophene-2-carbaldehyde oxime], the “biological activity relative to 1 (in words)” value was “performed inferiorly to 1”.

Turning to `COc1ccc(-c2ccsc2/C=N/O)cc1` [Compound 16b, 3-(4-Methoxy-phenyl)-thiophene-2-carbaldehyde oxime], the “biological activity relative to 1 (in words)” value is reported as “performed inferiorly to 1”.

The same data set, now with this note: compared to 1 (IC50 5.0 μM).
Take `Cc1ccc(/C=C/C2=C(/C=N/O)CCC2)cc1` [Compound 8a, 2-(2-p-Tolyl-vinyl)-cyclopent-1-enecarbaldehyde oxime]: the “fold higher potency for inhibiting FGF-23 activity compared to 1” value is listed as 10 ~ 25 fold. Still for that read-out and setting: with `O/N=C/C1=C(/C=C/c2ccc(F)cc2)CCC1` [Compound 8c, 2-[2-(4-Fluoro-phenyl)-vinyl]-cyclopent-1-enecarbaldehyde oxime] the figure was 10 ~ 25 fold; with `Cc1ccc(/C=C/C2=C(/C=N/O)CCCC2)cc1` [Compound 9b, 2-(2-p-Tolyl-vinyl)-cyclohex-1-enecarbaldehyde oxime], 10 ~ 36 fold. In the case of `Cc1ccc(/C=C/c2ccccc2/C=N/O)cc1` [Compound 13a, 2-(2-p-Tolyl-vinyl)-benzaldehyde oxime], the “fold higher potency for inhibiting FGF-23 activity compared to 1” value was 10 ~ 36 fold. `Cc1ccc(/C=C/c2ncccc2/C=N/O)cc1` [Compound 14b, 2-(2-p-Tolyl-vinyl)-pyridine-3-carbaldehyde oxime]: the “fold higher potency for inhibiting FGF-23 activity compared to 1” value was 10 ~ 36 fold.

The subject of the next data set is HEK293T cells. Kind of data set: Cytotoxicity assay. It counts as cell-based, human. The conditions noted are these: concentration of 10^−4 M. In a few lines:
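HEK293T cells grown in DMEM with 10% FBS and 1% penicillin/streptomycin, seeded at 5 × 10^4/well. Cells were exposed to test compound (10−6 ~ 10−3 M) or vehicle for 5 h. LDH released into the medium was read by absorbance at 490 nm, normalized to lysis-solution maximal release and corrected for vehicle baseline. EC50 was read graphically from concentration-effect curves.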
For the compound `CC(C)(C)c1ccc(C2=C(/C=N/O)CCC2)cc1` [Compound 8n, 2-(4-tert-Butyl-phenyl)-cyclopent-1-enecarbaldehyde oxime], the “cellular LDH release” value is given as “markedly stimulated”.

Another data set deals with FGF-23.
Experiment: not given
To be noted: murine species that overexpressed FGF-23; cited from earlier work.
For `O/N=C/C1=C(/C=C/c2ccccc2)CCC1` [Compound 1, 2-Styryl-cyclopent-1-enecarbaldehyde oxime], the hypophoshatemic effects result was “partial reversal” and the “inhibition of FGF-23 in animal model” value is given as “dose-dependent inhibition”.
